Assay results published in ChEMBL document CHEMBL4033702, “Challenges in the development of an M4 PAM preclinical candidate: The discovery, SAR, and in vivo characterization of a series of 3-aminoazetidine-derived amides” (Bioorg Med Chem Lett, 2017).
Where “and” joins values, the source holds several entries; their conditions need not be identical. Equal entries are not always repeated.

What was measured:
[1] = target: T1, Muscarinic acetylcholine receptor M4 (Homo sapiens, UniProt P08173); assay: Positive allosteric modulation of human M4 receptor expressed in CHO cells co-expressing Gqi5 assessed as increase in acetylcholine-induced calcium mobilization
T1 sequence (P08173 whole entry): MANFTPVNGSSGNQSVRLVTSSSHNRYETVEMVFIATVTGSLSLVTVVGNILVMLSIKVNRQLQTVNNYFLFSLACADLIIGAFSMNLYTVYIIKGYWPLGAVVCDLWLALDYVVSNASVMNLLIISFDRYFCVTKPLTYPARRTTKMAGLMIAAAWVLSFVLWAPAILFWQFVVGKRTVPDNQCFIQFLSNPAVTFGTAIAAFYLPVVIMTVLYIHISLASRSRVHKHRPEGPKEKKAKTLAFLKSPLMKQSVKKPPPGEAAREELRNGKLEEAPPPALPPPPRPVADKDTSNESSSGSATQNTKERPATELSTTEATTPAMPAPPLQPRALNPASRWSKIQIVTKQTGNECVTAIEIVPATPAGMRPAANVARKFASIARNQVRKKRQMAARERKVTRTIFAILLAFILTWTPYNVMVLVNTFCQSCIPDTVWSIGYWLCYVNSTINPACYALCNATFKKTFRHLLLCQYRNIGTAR

[2] = target: T2, Muscarinic acetylcholine receptor M4 (Homo sapiens) (UniProt P08173); assay: Positive allosteric modulation of human M4 receptor expressed in CHO cells co-expressing Gqi5 assessed as increase in acetylcholine-induced calcium mobilization relative to acetylcholine; assay type: functional, cell-based
T2 sequence (whole entry): T1 sequence (P08173 whole entry)
How it was run: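 Calcium mobilization in CHO cells stably co-expressing hM4 and Gqi5, tested in the presence of a fixed EC20 concentration of acetylcholine. Values are means of three independent experiments, each run in triplicate.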

[3] = test system: Rattus norvegicus; assay: Reversal of amphetamine-induced hyperlocomotion in Sprague-Dawley rat at 10 mg/kg, po pretreated 30 mins post habituation in the chamber followed by amphetamine injection after 30 mins measured after 60 mins; assay type: functional
How it was run: (§1)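 Male Sprague-Dawley rats, n = 6–24 per dose group, were habituated in the chamber for 30 min. The compound or vehicle (10% tween-80 in water, v/v) was then given orally. Amphetamine 0.75 mg/kg was injected subcutaneously 30 min later. Total ambulations over t = 60–120 min gave % reversal of AHL, reported as mean ± SEM.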

[4] = target: Cytochrome P450 2D6 (Homo sapiens, UniProt P10635); assay: Inhibition of CYP2D6 (unknown origin); assay type: ADME
[5] = test system: Rattus norvegicus; assay: Reversal of amphetamine-induced hyperlocomotion in Sprague-Dawley rat at 30 mg/kg, po pretreated 30 mins post habituation in the chamber followed by amphetamine injection after 30 mins measured after 60 mins; assay type: functional; how it was run: as §1
[6] = Volume of distribution at steady state in Sprague-Dawley rat; assay type: ADME; conditions: in vivo, read-out: Vdss
How it was run: (§2)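 IV and PO pharmacokinetics in male Sprague-Dawley rats, n = 1–3. The oral dose was a 2–3 mg/kg solution. Plasma clearance, Vss and oral bioavailability were determined.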

[7] = target: T3, Muscarinic acetylcholine receptor M2 (Homo sapiens) (UniProt P08172); assay: Activity at human M2 receptor assessed as increase in acetylcholine-induced calcium mobilization relative to acetylcholine; assay type: functional
T3 sequence (whole entry): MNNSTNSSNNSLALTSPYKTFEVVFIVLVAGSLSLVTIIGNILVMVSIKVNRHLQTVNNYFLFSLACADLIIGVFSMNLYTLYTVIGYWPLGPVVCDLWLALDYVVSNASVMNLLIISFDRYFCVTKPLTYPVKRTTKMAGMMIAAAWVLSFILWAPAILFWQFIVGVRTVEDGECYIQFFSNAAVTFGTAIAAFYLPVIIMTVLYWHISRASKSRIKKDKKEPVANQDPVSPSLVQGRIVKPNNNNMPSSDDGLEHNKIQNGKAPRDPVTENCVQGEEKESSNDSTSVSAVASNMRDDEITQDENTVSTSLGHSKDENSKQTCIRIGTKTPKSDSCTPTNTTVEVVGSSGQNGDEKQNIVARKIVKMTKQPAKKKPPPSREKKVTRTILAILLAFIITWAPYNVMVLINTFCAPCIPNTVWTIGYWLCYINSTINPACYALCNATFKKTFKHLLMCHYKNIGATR

[8] = Elimination half-life in Sprague-Dawley rat; assay type: ADME; conditions: in vivo, read-out: beta t1/2 (converted)
[9] = target: Cytochrome P450 3A4 (Homo sapiens, UniProt P08684); assay: Inhibition of CYP3A4 (unknown origin); assay type: ADME
[10] = test system: MDR1; assay: Efflux ratio of permeability in MDCK2-MDR1 cells; assay type: ADME, cell-based, Canis lupus familiaris; conditions: dog, MDCK-MDR1
[11] = Ratio of unbound brain to plasma concentration in Sprague-Dawley rat administered as iv cassette dose measured at 0.25 hrs post dose; assay type: ADME, organism-based
[12] = target: T4, Cytochrome P450 1A2 (Homo sapiens, UniProt P05177); assay: Inhibition of CYP1A2 (unknown origin); assay type: ADME
T4 sequence (P05177 whole entry): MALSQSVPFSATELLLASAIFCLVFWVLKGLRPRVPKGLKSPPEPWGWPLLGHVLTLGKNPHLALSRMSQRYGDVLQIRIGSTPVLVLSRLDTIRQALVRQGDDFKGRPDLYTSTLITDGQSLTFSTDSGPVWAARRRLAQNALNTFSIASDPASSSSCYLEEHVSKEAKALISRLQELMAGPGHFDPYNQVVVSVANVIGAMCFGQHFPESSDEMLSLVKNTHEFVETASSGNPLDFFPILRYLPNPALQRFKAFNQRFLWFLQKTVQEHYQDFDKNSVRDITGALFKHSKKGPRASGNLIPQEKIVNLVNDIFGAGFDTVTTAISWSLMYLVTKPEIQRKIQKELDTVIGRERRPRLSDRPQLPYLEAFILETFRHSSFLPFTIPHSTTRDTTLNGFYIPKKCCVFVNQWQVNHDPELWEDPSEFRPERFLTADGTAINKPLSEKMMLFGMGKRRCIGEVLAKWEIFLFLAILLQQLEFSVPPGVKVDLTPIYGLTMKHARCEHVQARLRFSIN

[13] = target: T5, Muscarinic acetylcholine receptor M2 (Homo sapiens, UniProt P08172); assay: Activity at human M2 receptor assessed as increase in acetylcholine-induced calcium mobilization; assay type: functional
T5 sequence (P08172 whole entry): T3 sequence (whole entry)

[14] = target: Cytochrome P450 2C9 (Homo sapiens, UniProt P11712); assay: Inhibition of CYP2C9 (unknown origin); assay type: ADME
[15] = test system: Rattus norvegicus; assay: Reversal of amphetamine-induced hyperlocomotion in Sprague-Dawley rat at 56.6 mg/kg, po pretreated 30 mins post habituation in the chamber followed by amphetamine injection after 30 mins measured after 60 mins; assay type: functional; conditions: in the assay text read “1 mg/kg” for “56.6 mg/kg”; how it was run: as §1
[16] = test system: Rattus norvegicus; assay: Reversal of amphetamine-induced hyperlocomotion in Sprague-Dawley rat at 3 mg/kg, po pretreated 30 mins post habituation in the chamber followed by amphetamine injection after 30 mins measured after 60 mins; assay type: functional; how it was run: as §1
[17] = Brain to plasma permeability coefficient, Kp of the compound in Sprague-Dawley rat administered as iv cassette dose measured at 0.25 hrs post dose; assay type: ADME, organism-based; conditions: for Kp: brain, 0.25 h; for Kp at 0.25 h: Sprague-Dawley, brain and plasma
[18] = Clearance in Sprague-Dawley rat; assay type: ADME; conditions: in vivo; how it was run: as §2
[19] = species on record: Rattus norvegicus; assay: Drug metabolism in Sprague-Dawley rat assessed as aldehyde oxidase-mediated metabolism at alpha to 4-pryidyl nitrogen; assay type: ADME

Sequence of Cytochrome P450 3A4 (P08684 whole entry): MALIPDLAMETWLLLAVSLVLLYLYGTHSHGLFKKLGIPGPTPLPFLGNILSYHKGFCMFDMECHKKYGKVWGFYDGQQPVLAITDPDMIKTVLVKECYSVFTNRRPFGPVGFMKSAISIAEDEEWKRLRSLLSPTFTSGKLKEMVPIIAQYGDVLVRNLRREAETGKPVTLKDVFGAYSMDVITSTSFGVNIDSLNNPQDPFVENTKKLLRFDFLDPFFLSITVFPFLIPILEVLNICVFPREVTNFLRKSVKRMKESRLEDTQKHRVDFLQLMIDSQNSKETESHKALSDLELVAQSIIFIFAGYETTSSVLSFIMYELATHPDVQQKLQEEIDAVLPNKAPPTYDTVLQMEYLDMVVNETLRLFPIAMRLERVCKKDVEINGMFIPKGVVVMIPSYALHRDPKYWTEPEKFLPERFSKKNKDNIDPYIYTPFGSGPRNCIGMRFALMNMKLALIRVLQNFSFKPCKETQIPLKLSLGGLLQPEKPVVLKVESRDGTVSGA
Sequence of Cytochrome P450 2C9 (P11712 whole entry): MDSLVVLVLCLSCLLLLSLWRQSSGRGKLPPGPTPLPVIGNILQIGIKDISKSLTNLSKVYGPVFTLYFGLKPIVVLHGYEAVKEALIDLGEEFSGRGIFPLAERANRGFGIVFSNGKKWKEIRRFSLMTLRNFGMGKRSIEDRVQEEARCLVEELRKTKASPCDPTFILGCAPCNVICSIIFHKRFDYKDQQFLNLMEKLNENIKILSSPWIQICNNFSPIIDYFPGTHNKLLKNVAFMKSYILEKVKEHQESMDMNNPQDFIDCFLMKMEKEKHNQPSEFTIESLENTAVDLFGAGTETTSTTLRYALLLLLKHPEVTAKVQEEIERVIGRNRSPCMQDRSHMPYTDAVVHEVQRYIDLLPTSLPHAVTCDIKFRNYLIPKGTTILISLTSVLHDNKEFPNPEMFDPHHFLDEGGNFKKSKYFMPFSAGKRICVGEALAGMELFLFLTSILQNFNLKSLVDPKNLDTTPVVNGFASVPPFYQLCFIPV
Sequence of Cytochrome P450 2D6 (P10635 whole entry): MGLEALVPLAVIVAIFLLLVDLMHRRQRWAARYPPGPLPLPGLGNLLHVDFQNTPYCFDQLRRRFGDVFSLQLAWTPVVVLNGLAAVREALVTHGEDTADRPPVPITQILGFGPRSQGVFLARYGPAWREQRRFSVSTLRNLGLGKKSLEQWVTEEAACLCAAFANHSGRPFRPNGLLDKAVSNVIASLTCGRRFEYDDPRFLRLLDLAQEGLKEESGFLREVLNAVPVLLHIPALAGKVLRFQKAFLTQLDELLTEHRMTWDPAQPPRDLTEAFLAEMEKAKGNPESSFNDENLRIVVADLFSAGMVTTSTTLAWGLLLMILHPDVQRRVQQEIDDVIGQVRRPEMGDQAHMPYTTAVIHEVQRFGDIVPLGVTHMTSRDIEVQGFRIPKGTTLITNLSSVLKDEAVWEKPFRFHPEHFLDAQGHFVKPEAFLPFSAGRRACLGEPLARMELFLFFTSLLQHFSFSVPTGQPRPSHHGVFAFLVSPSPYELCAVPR

Row | SMILES | EC50 [1] | %max [2] [%] | also measured
1 | COc1cccc(N2CC(NC(=O)c3sc4nnc(C)c(C)c4c3N)C2)c1 | 141 nM and 132 nM | 77 | –
2 | Cc1nnc2sc(C(=O)NC3CN(c4ccnc(Cl)c4)C3)c(N)c2c1C | 185 nM | 87 | –
3 | Cc1nnc2sc(C(=O)NC3CN(c4nc5ccccc5o4)C3)c(N)c2c1C | 419 nM | 89 | –
4 | Cc1nnc2sc(C(=O)NC3CN(c4ccc(F)cc4F)C3)c(N)c2c1C | 37 nM | 94 | –
5 | Cc1nnc2sc(C(=O)NCc3ccc(S(=O)(=O)C(F)(F)F)cc3)c(N)c2c1C | – | – | Activity [3]: 62%
6 | Cc1nnc2sc(C(=O)NC3CN(c4ccc(C(F)(F)F)nc4)C3)c(N)c2c1C | 76 nM | 75 | IC50 [4]: > 30 µM; Activity [5]: 55 - 56%; Vd [6]: 0.89 L/kg; %max [7]: 43%; Activity [3]: 55%; half-life [8]: 78 min; IC50 [9]: > 30 µM; efflux ratio [10]: 8.5; K(p,uu,brain) [11]: 0.33; IC50 [12]: > 30 µM; EC50 [13]: 960 nM; IC50 [14]: > 30 µM; Activity [15]: 44%; Activity [16]: 48%; Kp [17]: 0.12; clearance [18]: 8.8 mL/min/kg
7 | Cc1nnc2sc(C(=O)NC3CN(C(=O)Nc4ccccc4)C3)c(N)c2c1C | 217 nM | 89 | –
8 | COc1ccc(N2CC(NC(=O)c3sc4nnc(C)c(C)c4c3N)C2)cc1 | 1290 nM | 81 | –
9 | Cc1nnc2sc(C(=O)NC3CN(c4ccncn4)C3)c(N)c2c1C | 38 nM | 83 | Kp at 0.25 h [17]: < 0.05
10 | Cc1nnc2sc(C(=O)NC3CN(C(=O)c4ccccn4)C3)c(N)c2c1C | 564 nM | 91 | –
11 | Cc1nnc2sc(C(=O)NC3CN(c4nc5cccnc5s4)C3)c(N)c2c1C | 106 nM | 81 | Activity [3]: 16%; K(p,uu,brain) [11]: 1.3; EC50 [13]: 220 nM; Kp [17]: 0.17
12 | Cc1nnc2sc(C(=O)NC3CN(c4cccnc4F)C3)c(N)c2c1C | 29 nM | 82 | –
13 | Cc1cccc(OC(=O)N2CC(NC(=O)c3sc4nnc(C)c(C)c4c3N)C2)c1 | 67 nM | 85 | –
14 | Cc1nnc2sc(C(=O)NC3CN(S(=O)(=O)c4ccccc4)C3)c(N)c2c1C | 268 nM and 263 nM | 70 | –
15 | Cc1nnc2sc(C(=O)NC3CN(C(=O)c4ccncc4)C3)c(N)c2c1C | 179 nM | 85 | efflux ratio [10]: 96; K(p,uu,brain) [11]: 0.37; EC50 [13]: > 10000 nM; Kp [17]: 0.03; clearance [18]: 3.1 mL/min/kg
16 | Cc1nnc2sc(C(=O)NC3CN(c4ccccc4F)C3)c(N)c2c1C | 28 nM | 82 | –
17 | Cc1nnc2sc(C(=O)NC3CN(c4ccccn4)C3)c(N)c2c1C | 124 nM | 81 | –

Row | SMILES | EC50 [1] | %max [2] [%] | also measured
18 | Cc1nnc2sc(C(=O)NC3CN(C(=O)Oc4ccccc4)C3)c(N)c2c1C | 23 nM | 96 | half-life [8]: < 30 min; EC50 [13]: 2650 nM
19 | Cc1nnc2sc(C(=O)NC3CN(c4cncc(F)c4)C3)c(N)c2c1C | 16 nM | 90 | –
20 | COc1cc(N2CC(NC(=O)c3sc4nnc(C)c(C)c4c3N)C2)ccn1 | 51 nM | 86 | Drug metabolism [19]: Metabolite_Detected
21 | Cc1nnc2sc(C(=O)NC3CN(c4cnccn4)C3)c(N)c2c1C | 78 nM and 74.1 nM | 80 | Kp at 0.25 h [17]: < 0.05
22 | Cc1nnc2sc(C(=O)NC3CN(c4cncnc4)C3)c(N)c2c1C | 41 nM and 38.9 nM | 89 | Kp at 0.25 h [17]: < 0.05
23 | Cc1nnc2sc(C(=O)NC3CN(c4cccnc4)C3)c(N)c2c1C | 34 nM and 33.1 nM | 96 | Kp at 0.25 h [17]: < 0.05
24 | Cc1nnc2sc(C(=O)NC3CN(c4ccccc4)C3)c(N)c2c1C | 25 nM | 85 | %max [7]: 58%; K(p,uu,brain) [11]: 0.73; EC50 [13]: 1780 nM; Kp [17]: 0.57; clearance [18]: 45 mL/min/kg
25 | Cc1nnc2sc(C(=O)NC3CN(c4ccc(S(=O)(=O)C(F)F)cc4)C3)c(N)c2c1C | 325 nM | 75 | –
26 | Cc1nnc2sc(C(=O)NC3CN(c4ccc(F)c(F)c4)C3)c(N)c2c1C | 28.8 nM and 30 nM | 84 | clearance [18]: 4.4 mL/min/kg
27 | Cc1nnc2sc(C(=O)NC3CN(C(=O)OCc4ccccc4)C3)c(N)c2c1C | 30 nM | 81 | –
28 | Cc1nnc2sc(C(=O)NC3CN(c4ccc(S(=O)(=O)C(F)(F)F)cc4)C3)c(N)c2c1C | 934 nM | 86 | –
29 | Cc1nnc2sc(C(=O)NC3CN(c4cc(F)nc(F)c4)C3)c(N)c2c1C | 11 nM | 84 | –
30 | Cc1nnc2sc(C(=O)NC3CN(c4ccncc4Cl)C3)c(N)c2c1C | 8 nM | 86 | Drug metabolism [19]: Metabolite_Detected
31 | Cc1nnc2sc(C(=O)NC3CN(C(=O)c4ccccc4)C3)c(N)c2c1C | 773 nM | 85 | –
32 | Cc1nnc2sc(C(=O)NC3CN(c4nc5ccccc5s4)C3)c(N)c2c1C | 439 nM | 87 | –
33 | COc1cncc(N2CC(NC(=O)c3sc4nnc(C)c(C)c4c3N)C2)c1 | 17 nM | 88 | Kp [17]: < 0.05
34 | Cc1nnc2sc(C(=O)NC3CN(c4ccc(F)cc4)C3)c(N)c2c1C | 282 nM | 77 | –
